Measured values published in ChEMBL document CHEMBL4513216, “Probing the Open Global Health Chemical Diversity Library for Multistage-Active Starting Points for Next-Generation Antimalarials” (ACS Infect Dis, 2020).

Assay: Toxicity liver stage against HepG2, at 10uM
Type: cell-based
Set-up: test concentration 10 uM, cell line HepG2-A16-CD81EGFP
Settings: human, HepG2-A16-CD81EGFP cells; read-out: INHIBITION
How it was run: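 Uninfected HepG2-A16-CD81EGFP cells, 3 × 10^3 per well, 1536-well, plated on prespotted compound at 10 μM final, parasite-free screening media added to match infected plates; puromycin 10 μM positive, DMSO 0.5% negative; run in parallel with 48 h PbLuc assay at 37 °C, 5% CO2; viability by CellTiter-Glo luminescence, normalized to controls.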

Going from `Cc1ccc(CN(C)C(=O)CN2CCCC2Cn2cncn2)cc1` (configuration not stated) to `CCN(Cc1ccccc1)C(=O)CN1CCCC(Cn2cncn2)C1` (configuration not stated), the cytotoxicity at 10 µM falls from 7.84% to 0.421%.

Going from `Cc1csc(NC(=O)c2ccc(NC(=O)N3CCOCC3)cc2)n1` to `CC(=O)Nc1nc(C(=O)NCc2ccc(N3CCOCC3)nc2)cs1`, the cytotoxicity at 10 µM falls from 1.11% to -14%.

Compared with `O=C(CN1C(=O)CCC1=O)NCC1(O)CCc2ccccc21` (configuration not stated), `CCS(=O)(=O)N1CCC2(CC(=O)N(c3ccccc3C)C2)C1` (configuration not stated) is higher in cytotoxicity at 10 µM: -15.7% for the first, 2.82% for the second.

First: NC(=O)NCC1CCCCN1C(=O)c1ccc(Cl)s1 (configuration not stated)
Second: O=C(NCCCc1cccs1)N1CCCCC1CCO (configuration not stated)
The cytotoxicity at 10 µM of the first is lower: -12.1% for the first, 6.06% for the second.

Going from `C=C(C)CNCC1(O)CCCN(Cc2ccc(F)c(F)c2)C1=O` (configuration not stated) to `O=C(NCc1ccccn1)N(Cc1ccc(F)cc1F)C1CC1`, the cytotoxicity at 10 µM falls from -1.12% to -17.5%.

Going from `COc1ccc(OCC(=O)NS(=O)(=O)c2ccc(Cl)s2)cc1` to `CN(c1ccc(CNc2c(Cl)cccc2C#N)cc1)S(C)(=O)=O`, the cytotoxicity at 10 µM falls from 14.1% to -66.9%.

First: CCS(=O)(=O)NC(CCSC)C(=O)Nc1ccccc1C (configuration not stated)
Second: CSCC[C@H](NC(=O)N1CCC(Cc2ccccc2)CC1)C(=O)O
The cytotoxicity at 10 µM of the first is higher: 1.06% for the first, -1.55% for the second.

First: COCC(=O)NCc1cc2n(n1)CCCN(Cc1ccccc1SC)C2
Second: Cn1ccc(CN2CCCC23CCN(Cc2ccccc2F)CC3)n1
The cytotoxicity at 10 µM of the first is higher: 2.04% for the first, -104% for the second.

Going from `Cc1csc(N2CCN(C(=O)CCn3cccn3)CC2)n1` to `O=C(c1ccccn1)N1CCN(c2cnnc(N3CCCC3)c2)CC1`, the cytotoxicity at 10 µM rises from -9.41% to 4.74%.

First: CC(C)Oc1ncccc1CNC(=O)NC1CCOc2ccccc21 (configuration not stated)
Second: CC(C)NC(=O)CNC(=O)c1csc(Cc2ccccc2F)n1
The cytotoxicity at 10 µM of the first is higher: -3.16% for the first, -4.44% for the second.

Going from `Cc1nn(C)c(C)c1CC(=O)N1CCCC(n2ccnc2)C1` (configuration not stated) to `COCCOc1cccc(C(=O)N2CCCC(n3ccnc3)C2)c1` (configuration not stated), the cytotoxicity at 10 µM falls from -11.5% to -17.1%.

Compared with `CCC1C(=O)NCCN1c1ccnc(C(C)(C)C)n1` (configuration not stated), `CCC(C)(C)NC(=O)c1nnn(-c2cccc3c2CCN(C)C3)c1C` is higher in cytotoxicity at 10 µM: -8.37% for the first, -0.663% for the second.

Compared with `Cc1c(-c2cc(C(F)F)nc3sc(C(N)=O)c(N)c23)cnn1C`, `CC(=O)N1CCc2nc3sc(C(N)=O)c(N)c3c(C(F)(F)F)c2C1` is lower in cytotoxicity at 10 µM: 10.1% for the first, 6.28% for the second.

Compared with `CCCOCC(=O)NS(=O)(=O)c1ccc2c(c1)OCCO2`, `Cc1cc(C)cc(N(C)S(=O)(=O)c2cc3c(c(C(=O)O)c2)OCCO3)c1` is higher in cytotoxicity at 10 µM: -6.46% for the first, -4.02% for the second.

First: Cn1c(N)c2c(=O)n(C)c(-c3ccc(Cl)cc3Cl)cc2c(C#N)c1=O
Second: Cn1c(=O)c2cc(C(=O)NCCOc3ccccc3)ccc2n(C)c1=O
The cytotoxicity at 10 µM of the first is lower: -5.43% for the first, -4.69% for the second.

Going from `CCOCCN1CCN(Cc2cccc(C(=O)N(C)C)c2)CC1C` (configuration not stated) to `COCCN1CCN(CCCS(C)(=O)=O)CC1C` (configuration not stated), the cytotoxicity at 10 µM falls from 3.57% to -5.5%.

Going from `Cc1noc(C)c1CC(=O)NCc1ccnc(OCC(F)(F)F)c1` to `Cc1nn2cc(CCNC(=O)c3cc(C(C)C)no3)nc2s1`, the cytotoxicity at 10 µM rises from -7.83% to -4.8%.

Going from `Cc1ccsc1CN(C)c1cc(N2CCOCC2)ncn1` to `Cc1cc(C2CCCCN2C(=O)c2ccsc2)nc2nccn12` (configuration not stated), the cytotoxicity at 10 µM falls from -0.33% to -11.8%.

First: COc1ccc(C(=O)N2CCO[C@H]3[C@@H](OCC4CC4)CC[C@@H]32)cc1F
Second: COC1CCN(C(=O)C2CC(=O)N(c3ccccc3Br)C2)CC1 (configuration not stated)
The cytotoxicity at 10 µM of the first is higher: 19.1% for the first, -3.57% for the second.

First: Cc1nc(C2CCCN2Cc2ncc(C(C)C)o2)no1 (configuration not stated)
Second: CCc1nc(C2CCCN2Cc2nc(C3CC3)no2)no1 (configuration not stated)
The cytotoxicity at 10 µM of the first is higher: 4.31% for the first, -21.4% for the second.

First: CN(Cc1ccco1)C(=O)C1CSCN1C(=O)c1cccs1 (configuration not stated)
Second: CCC(=O)N1CSCC1C(=O)Nc1ccccc1-c1cccs1 (configuration not stated)
The cytotoxicity at 10 µM of the first is lower: -7.81% for the first, -3.8% for the second.

Compared with `O=c1c(NCCc2ccc(O)cc2)c(NCc2ccccn2)c1=O`, `O=C1CC(c2ccc(O)cc2)c2c(n3ccsc3nc2=O)N1` (configuration not stated) is lower in cytotoxicity at 10 µM: -2.72% for the first, -3.12% for the second.

Compared with `CC(C)c1nc(C2CCCN(C(=O)Cc3cccnc3)C2)no1` (configuration not stated), `CC(C)Nc1nc(-c2ccccc2)nc2c1CCN(C(=O)CC#N)CC2` is lower in cytotoxicity at 10 µM: -8.97% for the first, -104% for the second.

First: CCC1(CNC(=O)NC(c2nnc3n2CCC3)C(C)C)CCC1 (configuration not stated)
Second: Cc1nn(C)c(Cl)c1C1CCCN1CC(=O)NC1CCCC1 (configuration not stated)
The cytotoxicity at 10 µM of the first is higher: 0.864% for the first, -3.78% for the second.

Going from `CC(=O)c1cc(CN2C[C@@H](C(=O)O)[C@H](c3cccnc3)C2)cs1` to `O=C1C[C@H]2[C@@H](CCN2C(=O)Cc2cccs2)N1Cc1ccncc1`, the cytotoxicity at 10 µM rises from 4.11% to 6.12%.

Compared with `Cc1cc(C)n(C2CN(c3nc(N)nc4c3CCCC4)C2)n1`, `Cc1ccc(NC2CCN(C(=O)Cn3nc(C)cc3C)CC2)nn1` is higher in cytotoxicity at 10 µM: -44.4% for the first, -1.81% for the second.

Compared with `Cc1nsc(C(=O)NCCCc2ccccc2)n1`, `Cc1nc(CCN)cc(N2CCC(O)(c3ccccc3)C2)n1` (configuration not stated) is higher in cytotoxicity at 10 µM: -0.449% for the first, 2.03% for the second.

Going from `Fc1ccc(C2CCCN2Cc2nc(Cc3ccccc3F)no2)cc1` (configuration not stated) to `Nc1nc(O)cc(N2CCC(c3cc(Cc4ccccc4)n[nH]3)CC2)n1`, the cytotoxicity at 10 µM rises from -18.2% to 1.85%.

First: Cc1cccc(COC2COC3(CCN(S(C)(=O)=O)CC3)C2)n1 (configuration not stated)
Second: Cc1cc(Cl)ccc1C(=O)N[C@H]1CN(S(C)(=O)=O)C[C@@H]1C1CC1
The cytotoxicity at 10 µM of the first is higher: 8.98% for the first, 8.9% for the second.

Going from `CC(C)OCCCNC(=O)CN1CCN(c2nccs2)CC1` to `CC(C)(C)OC(=O)NC1CCCN(Cc2cccs2)C1` (configuration not stated), the cytotoxicity at 10 µM falls from 3.44% to -40.7%.

Compared with `COc1ccccc1C1CNC(=O)c2nc(-c3c(C)n[nH]c3C)[nH]c2C1` (configuration not stated), `COc1ccc2[nH]c(C[C@@H]3C[C@@H](C(C)C)[C@H](CN(C)C)C=C3C)nc2c1` is higher in cytotoxicity at 10 µM: -8% for the first, -0.626% for the second.

First: COC(=O)CNC(=O)Cn1ccc2ccc(F)cc21
Second: CN(C)C(C(=O)NCCS(=O)(=O)N(C)C)c1cccc(F)c1 (configuration not stated)
The cytotoxicity at 10 µM of the first is lower: -1.33% for the first, 2.73% for the second.

Compared with `FC(F)(F)c1ccc2nc([C@H]3CCN(C4CCOCC4)C3)[nH]c2c1`, `O=C1NC2(CCN(Cc3nccs3)CC2)CC1c1ccncc1` (configuration not stated) is lower in cytotoxicity at 10 µM: 0.354% for the first, -1.31% for the second.

First: CC(C)(NCc1cccc(C(N)=O)c1)c1ccc2c(c1)OCO2
Second: Cn1ccnc1-c1ccc(NCCC2COc3ccccc3O2)nn1 (configuration not stated)
The cytotoxicity at 10 µM of the first is lower: 3.15% for the first, 9.56% for the second.

Going from `CN(Cc1ncc[nH]1)CC1CCOc2ccccc2C1` (configuration not stated) to `Cc1cnc(C(=O)N(CCN(C)C)Cc2ccc(Cl)cc2)cn1`, the cytotoxicity at 10 µM rises from -1.93% to 1.58%.

Compared with `O=C(c1ncoc1-c1ccco1)N1CCCN(c2ncccn2)CC1`, `c1cnc(N2CCOC3(CCCN(c4cnccn4)C3)C2)nc1` (configuration not stated) is higher in cytotoxicity at 10 µM: 2.7% for the first, 10.1% for the second.

Going from `NC(=O)C1Cn2ccnc2C2(CCN(C(=O)NC3CCCC3)CC2)O1` (configuration not stated) to `O=C(N1CCOCC1)N1C2CCC(O)(CC2)C1CN1CCOCC1` (configuration not stated), the cytotoxicity at 10 µM rises from -104% to -1.94%.

Going from `CC(C)NC(=O)CC(C)NC(=O)N(C)Cc1cc(Cl)cn1C` (configuration not stated) to `CCC(=O)Nc1cccc(OCC(=O)N(C)CCCC2CCCO2)c1` (configuration not stated), the cytotoxicity at 10 µM falls from -0.414% to -4.63%.

First: COCCOCC(=O)NC(C#N)c1c(F)cccc1Cl (configuration not stated)
Second: CNC(=O)c1cnc(/C=C/c2cc(OC)cc(OC)c2)s1
The cytotoxicity at 10 µM of the first is higher: 19.6% for the first, -19.6% for the second.

First: COC(=O)[C@H](C)NC(=O)Cc1c(C)nc2c(c1C)c(=O)[nH]n2C
Second: COc1cc(OC)cc(C(=O)N(C)Cc2nnc3ccccn23)c1
The cytotoxicity at 10 µM of the first is higher: 10.7% for the first, -26.9% for the second.

First: CC1COCCN1C(=O)c1cnccn1 (configuration not stated)
Second: Cn1nnc2c1C(COCc1ccccn1)CN(C(=O)c1ccsc1)C2 (configuration not stated)
The cytotoxicity at 10 µM of the first is lower: -4.36% for the first, 13.6% for the second.
